Test results from ChEMBL document CHEMBL4406804, “Discovery of a Potent Steroidal Glucocorticoid Receptor Antagonist with Enhanced Selectivity against the Progesterone and Androgen Receptors (OP-3633)” (J Med Chem, 2019).
In brackets after ≈: the same amount, converted by molar mass.

Columns and labels:
Androgen receptor [1] = target: T1, Androgen receptor (Homo sapiens, UniProt P10275); experiment: Antagonist activity at human androgen receptor in human LNCAP cells harboring firefly luciferase gene after 20 hrs by One-Glo luciferase reporter gene assay; assay type: cell-based
T1 sequence (P10275 whole entry): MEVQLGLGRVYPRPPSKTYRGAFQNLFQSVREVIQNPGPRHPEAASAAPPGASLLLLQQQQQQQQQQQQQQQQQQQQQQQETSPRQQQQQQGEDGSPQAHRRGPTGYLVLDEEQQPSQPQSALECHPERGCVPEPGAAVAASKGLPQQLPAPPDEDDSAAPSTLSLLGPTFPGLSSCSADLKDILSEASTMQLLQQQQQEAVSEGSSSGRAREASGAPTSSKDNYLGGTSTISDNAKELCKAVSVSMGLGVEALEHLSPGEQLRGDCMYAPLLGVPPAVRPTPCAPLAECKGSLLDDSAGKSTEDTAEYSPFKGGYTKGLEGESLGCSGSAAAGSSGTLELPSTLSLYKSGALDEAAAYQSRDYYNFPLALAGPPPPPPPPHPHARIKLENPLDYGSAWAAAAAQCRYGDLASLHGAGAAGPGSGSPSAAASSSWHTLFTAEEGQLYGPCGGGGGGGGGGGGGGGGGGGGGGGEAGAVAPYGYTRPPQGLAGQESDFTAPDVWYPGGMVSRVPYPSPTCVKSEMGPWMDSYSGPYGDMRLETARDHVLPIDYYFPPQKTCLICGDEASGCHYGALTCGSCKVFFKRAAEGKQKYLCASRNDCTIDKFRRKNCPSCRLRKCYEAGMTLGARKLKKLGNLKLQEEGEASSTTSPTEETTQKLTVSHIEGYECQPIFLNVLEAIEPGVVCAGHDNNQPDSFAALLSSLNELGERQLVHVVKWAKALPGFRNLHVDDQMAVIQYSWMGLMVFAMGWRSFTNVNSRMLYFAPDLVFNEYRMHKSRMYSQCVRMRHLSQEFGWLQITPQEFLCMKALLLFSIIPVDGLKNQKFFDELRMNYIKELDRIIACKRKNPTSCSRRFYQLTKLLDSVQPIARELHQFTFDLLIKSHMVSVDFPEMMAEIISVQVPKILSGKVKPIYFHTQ
Method in brief: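 Cell-based luciferase reporter assays for GR, AR and PR, run in agonist and antagonist modes. Potency and Emax are averages of at least two determinations, reported with SD.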

[2] = Toxicity in female rat assessed as effect on body weight at 250 mg/kg/day, po administered once daily via gavage for 14 days; assay type: organism-based; details: in vivo, 336 h
[3] = Oral bioavailability in rat at 5 mg/kg; assay type: ADME, organism-based; details: in vivo
Method in brief: (§1)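 Rat PK study. The iv dose of 0.5 mg/kg was given in 10% DMSO, 70% PEG 400 and 20% water. The oral dose of 5 mg/kg was given in 5% DMSO / 95% of 0.2% Tween 80 in 0.25% CMC, adjusted to pH 4 for one compound. Read-outs were CL, Vss, iv t1/2, F, Cmax and AUC.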

[4] = AUC in mini-pig at 5 mg/kg, po; assay type: ADME, organism-based, Sus scrofa domesticus; details: in vivo
Cytochrome P450 3A4 = Cytochrome P450 3A4 (Homo sapiens, UniProt P08684); experiment: Inhibition of CYP3A4 (unknown origin) using midazolam as substrate; assay type: ADME
[5] = Volume of distribution at steady state in dog at 0.5 mg/kg, iv; assay type: ADME, organism-based, Canis lupus familiaris; details: in vivo, read-out: Vdss
[6] = Half-life in dog at 0.5 mg/kg, iv; assay type: ADME, organism-based, Canis lupus familiaris; details: in vivo
[7] = Solubility of compound in fasted state simulated intestinal fluid at pH 6.5; assay type: physicochemical
[8] = Volume of distribution at steady state in rat at 0.5 mg/kg, iv; assay type: ADME, organism-based; details: in vivo, read-out: Vdss; method in brief: as §1
Androgen receptor [9] = target: T1, Androgen receptor; experiment: Agonist activity at human androgen receptor in human LNCAP cells harboring firefly luciferase gene after 20 hrs by One-Glo luciferase reporter gene assay; assay type: cell-based
[10] = Oral bioavailability in dog at 5 mg/kg; assay type: ADME, organism-based, Canis lupus familiaris; details: in vivo
Glucocorticoid receptor = target: T2, Glucocorticoid receptor (Homo sapiens, UniProt P04150); experiment: Antagonist activity at human glucocorticoid receptor expressed in CHO-K1 cells assessed as inhibition of glucocorticoid receptor-dexamethasone coactivator protein-protein interaction incubated for 24 hrs by bioluminescence assay; assay type: cell-based
T2 sequence (P04150 whole entry): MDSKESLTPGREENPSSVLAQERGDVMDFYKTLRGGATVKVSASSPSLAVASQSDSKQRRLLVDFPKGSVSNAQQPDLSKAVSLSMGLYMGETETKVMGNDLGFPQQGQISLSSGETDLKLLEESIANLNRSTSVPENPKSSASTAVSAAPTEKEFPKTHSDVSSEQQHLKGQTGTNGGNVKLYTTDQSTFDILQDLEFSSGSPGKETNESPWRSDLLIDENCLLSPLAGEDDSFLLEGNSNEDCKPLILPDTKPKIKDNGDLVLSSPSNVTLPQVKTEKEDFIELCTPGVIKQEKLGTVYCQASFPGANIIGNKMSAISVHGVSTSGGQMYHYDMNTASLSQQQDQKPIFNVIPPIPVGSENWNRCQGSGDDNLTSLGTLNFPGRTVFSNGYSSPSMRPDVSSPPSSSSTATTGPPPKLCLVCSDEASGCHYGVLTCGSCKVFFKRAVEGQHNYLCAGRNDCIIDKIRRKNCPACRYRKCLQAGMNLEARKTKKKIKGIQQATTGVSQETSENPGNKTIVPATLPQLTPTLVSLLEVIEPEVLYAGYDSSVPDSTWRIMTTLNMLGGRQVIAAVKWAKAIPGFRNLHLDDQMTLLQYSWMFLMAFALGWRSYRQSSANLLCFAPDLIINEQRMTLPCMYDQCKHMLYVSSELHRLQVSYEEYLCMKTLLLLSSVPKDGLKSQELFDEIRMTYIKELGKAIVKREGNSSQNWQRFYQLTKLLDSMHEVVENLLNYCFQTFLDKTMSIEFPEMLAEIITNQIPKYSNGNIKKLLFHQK

Cytochrome P450 2C8 = target: T3, Cytochrome P450 2C8 (Homo sapiens, UniProt P10632); experiment: Inhibition of CYP2C8 (unknown origin) using paclitaxel as substrate; assay type: ADME
T3 sequence (P10632 whole entry): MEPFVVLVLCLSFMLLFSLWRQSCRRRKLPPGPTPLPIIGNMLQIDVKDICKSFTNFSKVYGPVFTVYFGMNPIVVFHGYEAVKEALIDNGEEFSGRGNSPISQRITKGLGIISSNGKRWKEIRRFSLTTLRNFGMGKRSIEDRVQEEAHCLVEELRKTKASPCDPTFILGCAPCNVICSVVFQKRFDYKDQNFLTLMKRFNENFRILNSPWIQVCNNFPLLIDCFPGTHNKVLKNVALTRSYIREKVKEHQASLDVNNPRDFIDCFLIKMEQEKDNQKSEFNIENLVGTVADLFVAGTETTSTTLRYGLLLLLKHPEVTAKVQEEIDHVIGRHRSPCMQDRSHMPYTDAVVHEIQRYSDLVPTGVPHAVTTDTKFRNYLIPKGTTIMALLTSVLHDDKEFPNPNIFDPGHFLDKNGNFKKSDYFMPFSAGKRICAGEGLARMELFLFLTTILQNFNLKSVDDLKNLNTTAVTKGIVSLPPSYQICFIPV

Sequence of Cytochrome P450 3A4 (P08684 whole entry): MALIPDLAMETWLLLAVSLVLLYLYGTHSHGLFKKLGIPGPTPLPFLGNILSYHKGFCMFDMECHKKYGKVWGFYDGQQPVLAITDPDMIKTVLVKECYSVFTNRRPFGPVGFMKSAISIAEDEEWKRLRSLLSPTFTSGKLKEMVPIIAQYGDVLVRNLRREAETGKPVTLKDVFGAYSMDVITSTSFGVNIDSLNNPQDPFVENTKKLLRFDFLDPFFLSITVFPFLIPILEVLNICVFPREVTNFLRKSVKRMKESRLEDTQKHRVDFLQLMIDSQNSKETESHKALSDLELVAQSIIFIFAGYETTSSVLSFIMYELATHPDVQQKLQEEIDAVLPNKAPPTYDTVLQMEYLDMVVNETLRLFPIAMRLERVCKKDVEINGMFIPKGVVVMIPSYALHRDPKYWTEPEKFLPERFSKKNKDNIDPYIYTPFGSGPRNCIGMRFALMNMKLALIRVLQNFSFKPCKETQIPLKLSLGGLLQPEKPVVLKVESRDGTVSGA

In the case of `CC#C[C@]1(O)CC[C@H]2[C@@H]3CCC4=CC(=O)CC[C@]4(C)[C@H]3[C@@H](c3ccc(N(C)C)cc3)C[C@@]21C`, the IC50 (Androgen receptor [1]) is reported as 912 nM, the Activity [2] is reported as “Non-Toxic” and the bioavailability [3] is reported as 62%. The AUC [4] was 2450 ng·h/mL, the IC50 (Cytochrome P450 3A4) was over 10000 nM and the Vd [5] was 8.32 L/kg. For the same compound, the half-life [6] was 16.2 h, the solubility [7] was 59.5 µM (≈ 26.5 µg/mL) and the Vd [8] was 4.7 L/kg. For the same compound, the EC50 (Androgen receptor [9]) was over 2500 nM, the bioavailability [10] was 67.6% and the IC50 (Glucocorticoid receptor) was 16 nM. The IC50 (Cytochrome P450 2C8) was 8000 nM.
